Data set [1] deals with Candida parapsilosis. Nature of the data set: Antifungal activity against Candida parapsilosis ATCC 22019 at 35 degC after 48 hrs by broth microdilution test. It is filed as functional. The note with it: Lodderomyces parapsilosis, ATCC 22019, 48 h; for MFC: read-out: MFC; for MIC: read-out: MIC. The procedure, abridged: (§1)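 Broth microdilution per NCCLS M27-A2. Stocks in 100% DMSO, diluted in RPMI 1640 with 0.165 M MOPS at pH 7.0; final range 0.25–128 µg/mL. Inoculum 1000–5000 cells/mL from SDA subcultures. […] C. parapsilosis ATCC22019 served as QC strain.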

Data set [2] relates to Candida albicans. Nature of the data set: Antifungal activity against Candida albicans ATCC 10261 at 35 degC after 48 hrs by broth microdilution test. The class given is functional. The conditions noted are these: Candida albicans, ATCC 10261, 48 h; for MIC: read-out: MIC; for MIC50: read-out: MIC50; for MIC90: read-out: MIC90. An outline of the steps:
as §1
A general note: Broth dilution looks for growth in wells or tubes with falling amounts of substance.

In data set [3] the test system is Candida albicans. Nature of the data set: Antifungal activity against Candida albicans ATCC 10261 at 35 degC after 48 to 96 hrs by broth microdilution test. It is filed as functional. The note with it: for MFC: Candida albicans, ATCC 10261, read-out: MFC. The procedure, abridged: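 Minimal fungicidal concentration for Candida. […] MFC is the lowest concentration allowing fewer than two colonies (99% killing).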

A short description of data set [4]: Cytotoxicity against human U937 cells assessed as reduction of cell viability after 24 hrs by MTT assay. The class given is cell-based, U-937. An outline of the steps:
(§2)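 U937 and K562 cells, from ATCC, plated at 5 × 10^4/mL in phenol-red-free RPMI-1640 with 20% FBS and penicillin/streptomycin. Compounds added 2 h later at 25–100 µg/mL, then 24 h at 37 °C. MTT at 1 mg/mL for 3 h, formazan dissolved in isopropanol with 0.1 N HCl, absorbance read at 570 nm. CC50 is the concentration reducing viability by 50% versus the drug-free control.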
Background: Formazan colour is commonly taken as a measure of viable cells.

Data set [5] in a line: Cytotoxicity against human K562 cells after assessed as reduction of cell viability 24 hrs by MTT assay. It is filed as cell-based. An outline of the steps:
as §2

Data set [6] has as its system Candida albicans. Nature of the data set: Antifungal activity against fluconazole-resistant Candida albicans isolated from oropharyngeal or vaginal disease patient after 48 hrs by broth microdilution test. The class given is functional.
Data set [7] relates to Candida albicans. Nature of the data set: Antifungal activity against fluconazole-sensitive Candida albicans Fe40 at 35 degC after 48 hrs by broth microdilution test. It is filed as functional. The procedure, abridged:
as §1

Data set [8] has as its system Arthrodermataceae. Nature of the data set: Antifungal activity against dermatophytes at 28 degC after 7 days by broth microdilution test. It is filed as functional. The conditions noted are these: 168 h. An outline of the steps:
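Ten clinical isolates (two M. canis, five M. gypseum, three T. mentagrophytes) tested by NCCLS M38-A broth microdilution in MOPS-buffered RPMI 1640, pH 7.0, over 0.25–128 µg/mL. Conidial/hyphal suspension from PDA slants (28 °C, 7 days) adjusted to 65–70% transmittance at OD530, then diluted 1:50.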

Data set [9] concerns Arthrodermataceae. Nature of the data set: Antifungal activity against dermatophytes at 28 degC after 5 days by broth microdilution test. The note with it: for MFC: Arthrodermataceae.
Data set [10] has as its system Arthrodermataceae. Nature of the data set: Antifungal activity against dermatophytes at 28 degC after 48 to 96 hrs by broth microdilution test.

Values after ≈ are worked out from the molar mass of the structure shown. Bounds are passed on as bounds.

One may read the MFC as the lowest tested concentration that kills the fungus rather than only halting it. By MIC is commonly meant the lowest concentration that inhibits growth of the organism. The term MIC50 denotes the lowest concentration that inhibits either 50% of growth or 50% of the strains tested, depending on the study. Usually MIC90 stands for the lowest concentration that inhibits either 90% of growth or 90% of the strains tested, depending on the study. As a reminder, the CC50 is the concentration that lowers cell viability or growth by half. With `Cc1ccc(OC(CCn2ccnc2)c2ccc(C)cc2)cc1` (configuration not stated), the values for the MFC in [1], in data set [3] and in [9] were 8 µg/mL (≈ 26.1 µM), 20.5 µg/mL (≈ 66.9 µM) and 30.4 µg/mL (≈ 99.2 µM), respectively. The MIC in [1] was 2 µg/mL (≈ 6.53 µM); in [2] it was 4 µg/mL (≈ 13.1 µM); in data set [6], 4.8 µg/mL (≈ 15.7 µM); in data set [7] it was 4 µg/mL (≈ 13.1 µM); in [8], 8 µg/mL (≈ 26.1 µM). The MIC50 stood at 4 µg/mL (≈ 13.1 µM) in data set [2] and 8 µg/mL (≈ 26.1 µM) in [8]. For the same molecule, the values for the MIC90 in [2] and in data set [8] were 4 µg/mL (≈ 13.1 µM) and 8 µg/mL (≈ 26.1 µM), respectively. Moreover, the MFC50 in data set [3] is 16 µg/mL (≈ 52.2 µM); in [10], 32 µg/mL (≈ 104 µM). The MFC90 in [3] and in data set [9] was 32 µg/mL (≈ 104 µM) in each case. For the same molecule, the values for the CC50 at 24 h in [4] and in data set [5] were 263 µM and 191 µM, respectively.
Regarding `Fc1ccc(C(CCn2ccnc2)Oc2cc(Cl)cc(Cl)c2)cc1` (configuration not stated), the MFC is 4 µg/mL (≈ 11 µM) in [1], 11.7 µg/mL (≈ 32 µM) in data set [3] and 28.5 µg/mL (≈ 78 µM) in [9]. Besides, the MIC is 1 µg/mL (≈ 2.74 µM) in data set [1]; 8.8 µg/mL (≈ 24.1 µM) in [2]; 12.8 µg/mL (≈ 35 µM) in data set [6]; 8 µg/mL (≈ 21.9 µM) in data set [7]; 16.2 µg/mL (≈ 44.4 µM) in data set [8]. For the same molecule, the values for the MIC50 in data set [2] and in [8] were 8 µg/mL (≈ 21.9 µM) and 16 µg/mL (≈ 43.8 µM), respectively. Also, the MIC90 in [2] and in data set [8] was 16 µg/mL (≈ 43.8 µM) in each case. Also, the MFC50 in [3] worked out at 16 µg/mL (≈ 43.8 µM); in data set [10] it was 32 µg/mL (≈ 87.6 µM). Moreover, the results for the MFC90 in data set [3] and in [9] were 16 µg/mL (≈ 43.8 µM) and 32 µg/mL (≈ 87.6 µM), respectively. Also, the CC50 at 24 h was determined as 160 µM in [4] and 98.1 µM in data set [5].
Take `Clc1ccc(OC(CCn2ccnc2)c2ccc(Cl)cc2)cc1` (configuration not stated): in [1], the MFC came to 8 µg/mL (≈ 23 µM) and the minimum inhibitory concentration (MIC) was 4 µg/mL (≈ 11.5 µM). Further, in [2], the MIC came to 5.5 µg/mL (≈ 15.8 µM), the MIC50 was 4 µg/mL (≈ 11.5 µM) and the MIC90 is 8 µg/mL (≈ 23 µM). For the same molecule, in data set [3], the MFC50 amounted to 16 µg/mL (≈ 46.1 µM), the MFC90 was determined as 32 µg/mL (≈ 92.2 µM) and the MFC came out at 21.5 µg/mL (≈ 61.9 µM). Also, the CC50 at 24 h in [4] came to 327 µM. In addition, the CC50 at 24 h in data set [5] was 265 µM. Further, the lowest concentration to inhibit growth in data set [6] (MIC) was 8 µg/mL (≈ 23 µM). For the same molecule, inhibition of growth in data set [7] (MIC) required 4 µg/mL (≈ 11.5 µM).
On to `C[C@@H](c1ncncc1F)[C@](O)(Cn1cncn1)c1ccc(F)cc1F` [VORICONAZOLE], for which the MFC in data set [1] was determined as 0.125 µg/mL (≈ 0.358 µM); in [3], 26 µg/mL (≈ 74.4 µM); in data set [9], 0.9 µg/mL (≈ 2.58 µM). The MIC in data set [1] was 0.015 µg/mL (≈ 0.0429 µM); in [2], 0.89 µg/mL (≈ 2.55 µM); in data set [6], 16 µg/mL (≈ 45.8 µM); in data set [7], 0.016 µg/mL (≈ 0.0458 µM); in [8], 0.03 µg/mL (≈ 0.0859 µM). In addition, the figures for the MIC50 in data set [2] and in data set [8] were 0.25 µg/mL (≈ 0.716 µM) and 0.016 µg/mL (≈ 0.0458 µM), respectively. For the same molecule, the MIC90 in data set [2] is > 1 µg/mL; in data set [8] it was 0.06 µg/mL (≈ 0.172 µM). Further, the values for the MFC50 in data set [3] and in [10] were >16 µg/mL and 1 µg/mL (≈ 2.86 µM), respectively. Also, the MFC90 is >16 µg/mL in data set [3] and 1 µg/mL (≈ 2.86 µM) in [9].
`CCC(C)n1ncn(-c2ccc(N3CCN(c4ccc(OC[C@@H]5CO[C@@](Cn6cncn6)(c6ccc(Cl)cc6Cl)O5)cc4)CC3)cc2)c1=O` (some centres not stated) [ITRACONAZOLE]: the MFC in data set [1] was 0.25 µg/mL (≈ 0.354 µM); in data set [3], > 1 µg/mL; in [9], 1.4 µg/mL (≈ 1.98 µM). For the same molecule, the MIC in data set [1] turned out to be 0.06 µg/mL (≈ 0.085 µM); in data set [2] it was 0.5 µg/mL (≈ 0.709 µM); in data set [6] it was 16 µg/mL (≈ 22.7 µM); in data set [7] it was 0.031 µg/mL (≈ 0.0439 µM); in data set [8] it was 0.14 µg/mL (≈ 0.198 µM). In addition, the MIC50 is 0.5 µg/mL (≈ 0.709 µM) in data set [2] and 0.125 µg/mL (≈ 0.177 µM) in [8]. Moreover, the MIC90 in [2] stood at 1 µg/mL (≈ 1.42 µM); in data set [8], 0.25 µg/mL (≈ 0.354 µM). The MFC50 was >1 µg/mL in data set [3] and 1 µg/mL (≈ 1.42 µM) in data set [10]. Further, the values for the MFC90 in data set [3] and in data set [9] were >1 µg/mL and 2 µg/mL (≈ 2.83 µM), respectively.
With `Clc1ccc(C(CCn2ccnc2)Oc2ccccc2Cl)cc1` (configuration not stated), in [1], the MFC turned out to be 32 µg/mL (≈ 92.2 µM) and the MIC came to 4 µg/mL (≈ 11.5 µM). In data set [2], the MIC stood at 7.7 µg/mL (≈ 22.2 µM), the MIC50 was found to be 8 µg/mL (≈ 23 µM) and the MIC90 was 8 µg/mL (≈ 23 µM). In data set [3], the MFC50 is 32 µg/mL (≈ 92.2 µM), the MFC90 was determined as 32 µg/mL (≈ 92.2 µM) and the MFC was 27 µg/mL (≈ 77.8 µM). Besides, in data set [4], the CC50 at 24 h is 209 µM. Further, the CC50 at 24 h in [5] was 205 µM. Moreover, the MIC in [6] was determined as 8 µg/mL (≈ 23 µM). For the same molecule, the lowest concentration to inhibit growth in data set [7] (MIC) was 8 µg/mL (≈ 23 µM).
